# Bioassay records: PubChem, Johns Hopkins Ion Channel Center
# MrgX1 agonist = human MrgX1 receptor agonism, primary screen. hit rate 0.44% among 310,000. Q96LB2. MrgX1-HEK293 cells, Fluo-4 calcium fluorescence, agonist mode; active compounds read high. AID 588627. B-score at 10 µM;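 active = calcium response B-score plate-corrected fluorescence ratio at least 3 library SD, with starting fluorescence B-score inside 5 SD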
#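 Material – MrgX1-expressing HEK293 cells · Input – 15,000 cells seeded per well · Dosing – compound as first of three additions · Times – overnight seeding, then 1 h dark dye loading · Measured by – kinetic Fluo-4 NW fluorescence of intracellular calcium · Read-out – B-scored fluorescence response ratio · Benchmarks – positive and negative control wells on each plate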
# MrgX1 antag = blocks BAM8-22 activation of human MrgX1 receptor | Q96LB2 | MRGX1-HEK293 calcium flux, Fluo-4, BAM8-22 antagonism; active compounds read low | B-score at 10 µM | hit rate 1.3% among 310,000;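 active = calcium-response B-score plate-corrected more than 3 library SD below zero, starting fluorescence within 5 deviations, no agonist response on first addition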;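 also: peak minus trough fluorescence over baseline after final BAM8-22 challenge near maximal dose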
# MrgX1 allo act = human MrgX1 positive allosteric modulation, primary screen; AID 588675; B-score at 10 µM; MrgX1-HEK293, Fluo-4 calcium flux, FDSS; active compounds read high; Q96LB2; hit rate 0.63% among 310,000;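 active = plate-corrected calcium response at least 3 library SD above typical, normal starting fluorescence, not activating the receptor alone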;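 also: compound read alongside a low EC10 to EC30 dose of BAM8-22 agonist; peak minus trough fluorescence over baseline measured at the second addition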
# RGS4 act = potentiators or activators of RGS4; HEK293 M3R/inducible RGS4, carbachol calcium flux Fluo4; active compounds read low; B-score at 10 µM; hit rate 0.92% among 310,000;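 active = B-score of the integrated calcium signal more than 4 SD below the library mean, with starting fluorescence not abnormally high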;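 also: negative B-score means reduced calcium response which marks RGS4 activation or potentiation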
#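 test system = HEK293 cells with stable M3R and inducible RGS4 | schedule = recording 10 s baseline at 1 Hz, 100 s post-agonist | technique = Fluo4-AM (2 µM) calcium-flux fluorescence, kinetic read | measure = Agonist-evoked peak-minus-minimum fluorescence over baseline, integrated ratio, B score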
# RGS4 block = inhibitors of human RGS4; P49798; HEK293 M3R/RGS4 inducible, Fluo-4 calcium flux; active compounds read high; triggered by carbachol at its EC20; B-score at 10 µM; hit rate 0.45% among 310,000; AID 463165;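 active = B-score, a plate-corrected calcium signal, over three deviations above library mean, with baseline fluorescence within five deviations of library mean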;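 also: RGS4 expression induced by doxycycline in cells with stable M3 receptor; B-score is computed from the integrated fluorescence ratio over baseline after carbachol; higher B-score means a larger calcium signal and so more RGS4 inhibition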
# Target sequence (P49798 whole entry, looked up): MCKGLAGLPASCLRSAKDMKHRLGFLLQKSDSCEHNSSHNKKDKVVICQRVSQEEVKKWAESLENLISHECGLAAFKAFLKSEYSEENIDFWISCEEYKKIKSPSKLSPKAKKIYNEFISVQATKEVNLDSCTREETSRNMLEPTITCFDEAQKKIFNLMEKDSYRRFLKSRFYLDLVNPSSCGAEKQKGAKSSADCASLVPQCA
# * hit, by the source's call; i = inactive; . = not tested or not shown. Only some compounds are listed: those with a hit (about 3.5% of all), similar ones and a draw of the others.
SMILES,MrgX1 agonist,MrgX1 antag,MrgX1 allo act,RGS4 act,RGS4 block
COc1ccc(CCN2C(=NC(=O)CCC(=O)O)SC3CS(=O)(=O)CC32)cc1OC (stereo not drawn),i,-5.2*,i,i,i
O=C(c1cccc([N+](=O)[O-])c1)N1CC2C3C=CC(C3)C2C1 (stereo not drawn),i,i,i,i,i
CCOc1ccc(NC(=O)CN(C)C(=O)Cn2cnc3c2c(=O)n(C)c(=O)n3C)cc1OCC,i,i,i,i,i
O=C1C(=Cc2cccs2)C(=O)c2ccccc21,32*,i,i,i,i
Cc1ccc(CSCCNC(=O)CN(c2cccc([N+](=O)[O-])c2)S(C)(=O)=O)cc1,i,i,9.9*,i,i
COC(=O)/C(=C/Nc1ccccc1)[N+](=O)[O-],i,i,i,i,i
O=C(c1ccc(COc2ccc(Cl)cc2Cl)o1)N1CCCC1,i,i,i,-7.6*,i
CC(=O)c1sc(NC(=O)c2ccccc2)nc1-c1ccccc1,i,i,i,i,i
CCOc1ccc(-c2cc(C(=O)Nc3ccc4c(c3)OCCO4)c3ccccc3n2)cc1,i,i,i,-7.6*,i
CC1=NN(C(=O)COc2cc(C)ccc2C(C)C)C(O)(c2ccccc2)C1 (stereo not drawn),i,i,8*,i,i
CN(CCCOc1ccccc1F)Cc1ccccc1,i,i,i,i,i
O=C(Nc1cc(Sc2ccccn2)cc([N+](=O)[O-])c1)c1ccc(Cl)cc1,i,-6.1*,i,-8*,i
Cc1nn(Cc2ccccc2)c(Cl)c1/C=C/C(=O)OCC(=O)NC(C)C(C)C (stereo not drawn),i,i,i,i,i
COc1ccc(/C=C/C(=O)O)cc1S(=O)(=O)N1CCCC1,i,i,i,i,i
CCCCCCN1C=CC(=C/C=C(\C#N)C(=O)OCC)C=C1,64*,i,i,i,i
O=C(Nc1ccc(COc2ccccc2)cc1)Nc1cccc(C(=O)O)c1,i,i,i,i,i
COc1ccc(-c2csc(N(Cc3ccco3)C(=O)c3cccs3)n2)cc1,i,-4.8*,i,i,i
CC(C)(C)c1ccc(C(=O)NC(=S)NNC(=O)COc2ccccc2)cc1,45*,i,i,-7.5*,i
Cc1c(OCC(=O)N2C[C@H]3C[C@@H](C2)c2cccc(=O)n2C3)ccc2c3c(c(=O)oc12)CCCC3,i,i,i,-7.1*,i
CCOc1ccc(CCNC(=O)COC(=O)c2ccc(OC(C)C)cc2)cc1OCC,i,-4.8*,i,i,i
CCOc1ccc2nc3cc(NCc4ccc(OC)cc4)ccc3c(N)c2c1,i,i,i,-7.6*,i
CN=c1scc(C)n1/N=C/c1ccc(O)c(O)c1O,i,i,i,i,i
CCOC(=O)c1cnc(Nc2nc3ccccc3o2)nc1C,i,i,i,i,i
O=C(CSc1nnc(-c2cccnc2)n1Cc1ccco1)N1c2ccccc2Sc2ccccc21,i,-4.5*,i,.,.
CC(=O)Oc1ccc(N2C(=O)C3C4C=CC(CO)(O4)C3C2=O)cc1 (stereo not drawn),i,i,i,i,i
SMILES,MrgX1 agonist,MrgX1 antag,MrgX1 allo act,RGS4 act,RGS4 block
COc1cc(C(=O)N/N=C/c2ccc(OC(=O)c3ccccc3Cl)cc2)ccc1O,i,i,i,-11*,i
Cc1ccc(/C=N/NC(=O)c2cccc(S(=O)(=O)Nc3ccccc3Cl)c2)s1,i,i,11*,i,i
CCOC(=O)NC(=O)/C(C#N)=C/c1ccc(N(C)C)cc1,54*,i,i,i,i
COC(=O)c1ccccc1NC(=O)N[C@@H](C)C(=O)OC,i,i,i,i,i
O=C(CN1C(=O)C2C3C=CC(C4CC34)C2C1=O)Oc1ccccc1 (stereo not drawn),i,i,i,i,i
Cc1nccn1-c1c([N+](=O)[O-])c(=O)n(C)c2ccccc12,i,i,i,i,i
N#Cc1nnn(-c2ccc(Cl)cc2)c1N,i,i,i,i,i
